# “Also recorded” adds a separate entry of the source.
# Experiments:
# GFP-Wingless [1] = assay: In vivo trapping of GFP-Wingless at the surface of wing imaginal disc cells; set-up: species or system Drosophila; conditions: overexpressed with ptc-Gal4 in wing imaginal discs
# In short: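 GFP-Wingless knock-in wing discs with V5-tagged human GPC4, GPC6, GPC3 or GPC5 driven by ptc-Gal4, crossed at 25°C. Surface capture of GFP-Wingless imaged by confocal microscopy after immunostaining with Alexa-conjugated secondaries and DAPI mounting. Three independent repeats.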
# GFP-Wingless[S239A] = assay: In vivo trapping of GFP-Wingless[S239A] at the surface of imaginal disc cells; set-up: species or system Drosophila; conditions: glypican overexpressed with ptc-Gal4 in imaginal discs
# senseless = conditions: overexpressed; ref [13],[14]; cited from earlier work
# Distal-less = conditions: overexpressed; ref [13],[14]; cited from earlier work
# GFP-Wingless [2] = conditions: culture medium, literature; ref [6],[22]; cited from earlier work
# [3] = Lipid binding of furin-site mutant vs wild-type Dlp^core; conditions: furin sites destroyed: K398Q, K399A, R402Q, R438Q, R441A
molecule,measurement,setting,value
"Dlp: Drosophila glypican Dally-like protein (protein, left off: HA, end not stated, kept) PQVAALAAPNPAGGVAGSSIIDQFSPNCSAVTHIFQARGIDAIEIPQKPSNERVLRYCESPSVGTCCTYNMETRMAMQSRQQLEGHTKDQISRMSGILGSKATKFKDIFTALLKESRTQFNSMFIRTYGVIYERNSYVFSDLFKELETYFANGRVDLLEVMDKFFNTLYQKMFTVLNTQYTFDENYMRCVSEHMKELKPFGDVPDKLSVQIKRSFVATRTYGQALTTASEVAKKVLNVRLNADCTGALTKMQHCGACKGYTEKPCTNYCVNVIKGCLHYQHEFDSEWENFAMAMDKVAERLLGSFNIVMVVEPLNIKISEAIMNFQDSGQDITNRVFQGCGRPKLKKMKRSISPKLQGVQILNARSPVEADTLDIDETLDEAIVLRERRAAEPGSQETSAQQSQEQGVGKSGNGGGGGGGNNRRQQQRRKQQQQRRKQQNNRDDNDDDDNESGGGREPILDRIVRDIRQRVKDYKKFWSNLPHSVCSNEDIASSSDVDGMCWNGHTIDRYMHSITTEHGSNPEFTGNPASTKQTAQMASQLSHLKNAIVHLRNAYNGQDVEWSEQEELPYAGSGAGSGSGSEDDEDDDEGSGLGPFEPSHKPDVERPSVDADNDDDEDAGGRGHMPTHTSRPTSGVDDKNPLIHTTHFDQDHNDLDEDHRQLDEDEDTDAG",trapping of GFP-Wingless at the cell surface,GFP-Wingless [1],duly trapped endogenous-level GFP-Wingless; also recorded: captures GFP-Wingless
same,trapping of GFP-Wingless[S239A] (unlipidated),GFP-Wingless[S239A],did not detectably trap; also recorded: not GFP-Wingless[S239A]
same,biphasic activity in wing imaginal discs: senseless,senseless,inhibiting the high target gene senseless
same,biphasic activity in wing imaginal discs: distal-less,Distal-less,extending the range of the low target gene distal-less
"Afamin: lipid-binding protein (protein, UniProt P43652 22-599, looked up) Afamin: LPTQPRDIENFNSTQKFIEDNIEYITIIAFAQYVQEATFEEMEKLVKDMVEYKDRCMADKTLPECSKLPNNVLQEKICAMEGLPQKHNFSHCCSKVDAQRRLCFFYNKKSDVGFLPPFPTLDPEEKCQAYESNRESLLNHFLYEVARRNPFVFAPTLLTVAVHFEEVAKSCCEEQNKVNCLQTRAIPVTQYLKAFSSYQKHVCGALLKFGTKVVHFIYIAILSQKFPKIEFKELISLVEDVSSNYDGCCEGDVVQCIRDTSKVMNHICSKQDSISSKIKECCEKKIPERGQCIINSNKDDRPKDLSLREGKFTDSENVCQERDADPDTFFAKFTFEYSRRHPDLSIPELLRIVQIYKDLLRNCCNTENPPGCYRYAEDKFNETTEKSLKMVQQECKHFQNLGKDGLKYHYLIRLTKIAPQLSTEELVSLGEKMVTAFTTCCTLSEEFACVDNLADLVFGELCGVNENRTINPAVDHCCKTNFAFRRPCFESLKADKTYVPPPFSQDLFTFHADMCQSQNEELQRKTDRFLVNLVKLKHELTDEELQSLFTNFANVVDKCCKAESPEVCFNEESPKIGN",release of soluble Wnt on addition of lipid-binding protein,GFP-Wingless [2],enables the release of soluble Wnt
"furin mutant form: Dlp^core form where both furin sites were destroyed (protein, left off: Twin-Strep, C-terminal, cleaved) DQFSPNCSAVTHIFQARGIDAIEIPQKPSNERVLRYCESPSVGTCCTYNMETRMAMQSRQQLEGHTKDQISRMSGILGSKATKFKDIFTALLKESRTQFNSMFIRTYGVIYERNSYVFSDLFKELETYFANGRVDLLEVMDKFFNTLYQKMFTVLNTQYTFDENYMRCVSEHMKELKPFGDVPDKLSVQIKRSFVATRTYGQALTTASEVAKKVLNVRLNADCTGALTKMQHCGACKGYTEKPCTNYCVNVIKGCLHYQHEFDSEWENFAMAMDKVAERLLGSFNIVMVVEPLNIKISEAIMNFQDSGQDITNRVFQGCGRPKLQAMKQSISPKLQGVQILNARSPVEADTLDIDETLDEAIVLQERAAAEPGSQETSAQQSQEQGVGKSGNGGGGGGGNNRRQQQRRKQQQQRRKQQNNRDDNDDDDNESGGGREPILDRIVRDIRQRVKDYKKFWSNLPHSVCSNEDIASSSDVDGMCWNGHTIDRYMHSITTEHGSNPEFTGNPASTKQTAQMASQLSHLKNAIVHLRNAYNGQDVEWSEQ",lipid binding behaviour vs wild-type form,[3],No difference in lipid binding behaviour

# From article PMC7610841 (Nature, 2020)
